The values that follow come from ChEMBL document CHEMBL3392966, “Antiproliferative activity of synthetic fatty acid amides from renewable resources” (Bioorg Med Chem, 2015).

The subject of data set [1] is 786-0. The data set is described as follows: Antiproliferative activity against human 786-0 cells after 48 hrs by sulforhodamine B assay. Format: functional. The following applies: 786-0, 48 h. The procedure, abridged:
(§1)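 Tumor cells grown in RPMI 1640 with 5% fetal bovine serum, with penicillin/streptomycin in experimental cultures. Exposed in 96-well plates to samples in DMSO/RPMI at 0.25, 2.5, 25 and 250 µg/mL, 37 °C, 5% CO2, 48 h. Fixed with 50% trichloroacetic acid before (T0) and after treatment, protein stained with sulforhodamine B and read at 540 nm. GI50, TGI and LC50 in µg/mL from dose-response curves by non-linear regression.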
For orientation: Sulforhodamine B stains cellular protein and so reports cell mass.

In data set [2] the test system is NCI/ADR-RES. In words: Antiproliferative activity against human NCI/ADR-RES cells assessed as tumor growth inhibition after 48 hrs by sulforhodamine B assay. The class given is functional. The procedure, abridged:
as §1

Data set [3] relates to MCF7. In words: Antiproliferative activity against human MCF7 cells assessed as tumor growth inhibition after 48 hrs by sulforhodamine B assay. The class given is functional. The following applies: MCF7, 48 h. An outline of the steps: as §1
Data set [4] can be described thus: Antiproliferative activity against human OVCAR3 cells assessed as tumor growth inhibition after 48 hrs by sulforhodamine B assay. The settings on record: OVCAR-3, 48 h. The class given is functional. An outline of the steps: as §1
The subject of data set [5] is NCI/ADR-RES. In words: Antiproliferative activity against human NCI/ADR-RES cells after 48 hrs by sulforhodamine B assay. The class given is functional. An outline of the steps:
as §1

Data set [6] can be described thus: Antiproliferative activity against human PC3 cells assessed as tumor growth inhibition after 48 hrs by sulforhodamine B assay. The class given is functional. The following applies: PC-3, 48 h. The procedure, abridged: as §1
Data set [7] deals with NCI-H460. In words: Antiproliferative activity against human NCI-H460 cells assessed as tumor growth inhibition after 48 hrs by sulforhodamine B assay. Format: functional. The following applies: NCI-H460, 48 h. The procedure, abridged: as §1
Data set [8] concerns U-251. In words: Antiproliferative activity against human U251 cells after 48 hrs by sulforhodamine B assay. Format: functional. The settings on record: U-251, 48 h. An outline of the steps:
as §1

Data set [9] relates to U-251. In words: Antiproliferative activity against human U251 cells assessed as tumor growth inhibition after 48 hrs by sulforhodamine B assay. The class given is functional. The settings on record: U-251, 48 h. An outline of the steps: as §1
The subject of data set [10] is MCF7. In words: Antiproliferative activity against human MCF7 cells after 48 hrs by sulforhodamine B assay. The following applies: MCF7, 48 h. Format: functional. The procedure, abridged:
as §1

The nature of data set [11]: Antiproliferative activity against human PC3 cells after 48 hrs by sulforhodamine B assay. The class given is functional. The settings on record: PC-3, 48 h. An outline of the steps: as §1
For data set [12], the system named is HaCaT. In words: Cytotoxicity against human HaCaT cells assessed as tumor growth inhibition after 48 hrs by sulforhodamine B assay. Format: cell-based. The procedure, abridged:
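Non-tumor lines (human HaCaT keratinocytes; Vero) in RPMI 1640 with 5% FBS, with penicillin/streptomycin added to experimental cultures. 48 h exposure at 0.25–250 µg/mL (DMSO/RPMI), 37 °C, 5% CO2. TCA fixation at time zero and at end, sulforhodamine B protein stain, absorbance 540 nm. TGI (total growth inhibition) from non-linear regression of the dose-response curve.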

In data set [13] the test system is HaCaT. The data set is described as follows: Cytotoxicity against human HaCaT cells after 48 hrs by sulforhodamine B assay. Format: cell-based.
Data set [14] has as its system 786-0. In words: Antiproliferative activity against human 786-0 cells assessed as tumor growth inhibition after 48 hrs by sulforhodamine B assay. Format: functional. The settings on record: 786-0, 48 h. An outline of the steps:
as §1

Data set [15] can be described thus: Antiproliferative activity against human OVCAR3 cells after 48 hrs by sulforhodamine B assay. The following applies: OVCAR-3, 48 h. The class given is functional. An outline of the steps: as §1
Data set [16] concerns NCI-H460. The data set is described as follows: Antiproliferative activity against human NCI-H460 cells after 48 hrs by sulforhodamine B assay. The class given is functional. The settings on record: NCI-H460, 48 h. An outline of the steps:
as §1

The structures appear in SMILES notation. Values after ≈ are worked out from the molar mass of the structure shown.

`CCCCCCCCCCCCCCCCCC(=O)N1CCOCC1`: the GI50 (commonly the concentration that inhibits growth by half) was 41.1 µg/mL (≈ 116 µM) in the data set on 786-0 [1]; 33.1 µg/mL (≈ 93.6 µM) in the data set on NCI/ADR-RES [5]; 39.9 µg/mL (≈ 113 µM) in the data set on U-251 [8]; 42.8 µg/mL (≈ 121 µM) in the data set with MCF7 [10]; 41.1 µg/mL (≈ 116 µM) in [11]; 43.3 µg/mL (≈ 122 µM) in data set [15]. The molecule also came in with a 50% growth inhibitory concentration (GI50) in the data set on NCI-H460 [16] of 53.1 µg/mL (≈ 150 µM). Besides, the TGI (usually the concentration giving total growth inhibition) in the data set on NCI/ADR-RES [2] stood at 86.9 µg/mL (≈ 246 µM); in the data set on MCF7 [3], 81.7 µg/mL (≈ 231 µM); in [4], 111 µg/mL (≈ 314 µM); in data set [6] it was 102 µg/mL (≈ 290 µM); in the data set with NCI-H460 [7] it was 161 µg/mL (≈ 455 µM); in the data set with U-251 [9], 82.6 µg/mL (≈ 234 µM). Also, the TGI is 94.2 µg/mL (≈ 266 µM) in the data set with HaCaT [12] and 85.6 µg/mL (≈ 242 µM) in the data set on 786-0 [14]. In addition, in the data set with HaCaT [13], the LC50 (usually the concentration lethal to half of the exposed cells or organisms) amounted to 41.5 µg/mL (≈ 117 µM).

As to `CCCCCCCCCCCCCCCC(=O)N1CCOCC1`, the 50% growth inhibitory concentration (GI50) worked out at 33.1 µg/mL (≈ 102 µM) with 786-0 [1]; 6.2 µg/mL (≈ 19 µM) in the data set with NCI/ADR-RES [5]; 25 µg/mL (≈ 76.8 µM) with U-251 [8]; 15.4 µg/mL (≈ 47.3 µM) in the data set on MCF7 [10]; 22.2 µg/mL (≈ 68.2 µM) in data set [11]; 33.1 µg/mL (≈ 102 µM) in data set [15]. For the same molecule, in the data set with NCI-H460 [16], the GI50 was determined as 34.1 µg/mL (≈ 105 µM). Besides, the TGI with NCI/ADR-RES [2] came out at 70.3 µg/mL (≈ 216 µM); in the data set on MCF7 [3], 54.7 µg/mL (≈ 168 µM); in [4], 72.7 µg/mL (≈ 223 µM); in data set [6], 36.7 µg/mL (≈ 113 µM); with NCI-H460 [7], 91 µg/mL (≈ 280 µM); in the data set on U-251 [9] it was 55.9 µg/mL (≈ 172 µM). The TGI with HaCaT [12] is 73.7 µg/mL (≈ 226 µM); with 786-0 [14], 69.9 µg/mL (≈ 215 µM). The molecule further displayed an LC50 in the data set with HaCaT [13] of 28.9 µg/mL (≈ 88.8 µM).

On to `CCCCCCCC/C=C\CCCCCCCC(=O)NCc1ccccc1`, for which the concentration for 50% growth inhibition (GI50) in the data set on 786-0 [1] was 104 µg/mL (≈ 281 µM); with NCI/ADR-RES [5], 50.3 µg/mL (≈ 135 µM); in the data set on U-251 [8] it was 55.4 µg/mL (≈ 149 µM); in the data set on MCF7 [10] it was 53.4 µg/mL (≈ 144 µM); in data set [11], 107 µg/mL (≈ 288 µM); in data set [15], 103 µg/mL (≈ 278 µM). For the same molecule, the concentration for 50% growth inhibition (GI50) with NCI-H460 [16] amounted to 94.9 µg/mL (≈ 255 µM). Moreover, the TGI (in the data set on NCI/ADR-RES [2]; in the data set on MCF7 [3]; in data set [4]; in data set [6]; with NCI-H460 [7]; in the data set on U-251 [9]) was greater than 250 µg/mL throughout. Besides, the TGI in the data set on HaCaT [12] and in the data set on 786-0 [14] was greater than 250 µg/mL in each case. This molecule also came in with an LC50 with HaCaT [13] of 92 µg/mL (≈ 248 µM).

Consider `CCCCCCCCCCCCCCCCCC(=O)N[C@H](C)c1ccccc1`, for which the TGI (in the data set on NCI/ADR-RES [2]; with MCF7 [3]; in data set [4]; in data set [6]; in the data set on NCI-H460 [7]; in the data set with U-251 [9]) was greater than 250 µg/mL in each case. Besides, the TGI in the data set with HaCaT [12] and with 786-0 [14] was greater than 250 µg/mL each time. Moreover, the GI50 in the data set with NCI/ADR-RES [5] is 25.7 µg/mL (≈ 66.3 µM); in the data set with U-251 [8] it was 161 µg/mL (≈ 414 µM); in the data set on MCF7 [10] it was 0.06 µg/mL (≈ 0.155 µM).

For `CCCCCCCCCCCCCCCC(=O)NCCO` [PALMIDROL], the TGI (in the data set with NCI/ADR-RES [2]; in the data set on MCF7 [3]; in [4]; in data set [6]; in the data set with NCI-H460 [7]; with U-251 [9]) was greater than 250 µg/mL each time. In addition, the TGI in the data set with HaCaT [12] and in the data set with 786-0 [14] was greater than 250 µg/mL in each case. The GI50 in the data set with NCI/ADR-RES [5] amounted to 158 µg/mL (≈ 527 µM).

On to `CCCCCCCC/C=C\CCCCCCCC(=O)N[C@@H](C)c1ccccc1`, for which the GI50 worked out at 10.3 µg/mL (≈ 26.7 µM) in the data set on 786-0 [1]; 0.3 µg/mL (≈ 0.778 µM) with NCI/ADR-RES [5]; 5.1 µg/mL (≈ 13.2 µM) in the data set on U-251 [8]; 7.17 µg/mL (≈ 18.6 µM) in the data set on MCF7 [10]; 13.7 µg/mL (≈ 35.5 µM) in [11]; 10.5 µg/mL (≈ 27.2 µM) in data set [15]. For the same molecule, halving of growth with NCI-H460 [16] (GI50) required 15.2 µg/mL (≈ 39.4 µM). Besides, the TGI in the data set with NCI/ADR-RES [2] worked out at 7.1 µg/mL (≈ 18.4 µM); in the data set with MCF7 [3], 43 µg/mL (≈ 112 µM); in [4] it was 45.5 µg/mL (≈ 118 µM); in data set [6], 47.1 µg/mL (≈ 122 µM); with NCI-H460 [7], 49.3 µg/mL (≈ 128 µM); in the data set on U-251 [9], 17.8 µg/mL (≈ 46.2 µM). Moreover, the total growth inhibition concentration (TGI) was determined as 36.8 µg/mL (≈ 95.4 µM) in the data set on HaCaT [12] and 45.8 µg/mL (≈ 119 µM) in the data set with 786-0 [14]. The molecule further came in with an LC50 in the data set on HaCaT [13] of 6.4 µg/mL (≈ 16.6 µM).

With `CCCCCC[C@@H](O)C/C=C\CCCCCCCC(=O)N1CCOCC1`, the GI50 in the data set with 786-0 [1] was found to be 36 µg/mL (≈ 97.9 µM); with NCI/ADR-RES [5], 29.4 µg/mL (≈ 80 µM); in the data set on U-251 [8] it was 33.1 µg/mL (≈ 90 µM); in the data set with MCF7 [10] it was 41.8 µg/mL (≈ 114 µM); in data set [11], 38.5 µg/mL (≈ 105 µM); in [15] it was 31 µg/mL (≈ 84.3 µM). Further, the concentration for 50% growth inhibition (GI50) in the data set on NCI-H460 [16] stood at 49.1 µg/mL (≈ 134 µM). Besides, the TGI was 143 µg/mL (≈ 388 µM) with NCI/ADR-RES [2]; 116 µg/mL (≈ 314 µM) in the data set on MCF7 [3]; 62.2 µg/mL (≈ 169 µM) in [4]; 72.6 µg/mL (≈ 198 µM) in data set [6]; 152 µg/mL (≈ 415 µM) in the data set with NCI-H460 [7]; 54.5 µg/mL (≈ 148 µM) in the data set on U-251 [9]. For the same molecule, the TGI in the data set on HaCaT [12] was determined as 97.4 µg/mL (≈ 265 µM); in the data set with 786-0 [14], 75.7 µg/mL (≈ 206 µM). In the data set with HaCaT [13], this molecule came in with an LC50 of 41.3 µg/mL (≈ 112 µM).
